Assay results taken from ChEMBL document CHEMBL3864185, “Identification of N-(2-Phenoxyethyl)imidazo[1,2-a]pyridine-3-carboxamides as New Antituberculosis Agents” (ACS Med Chem Lett, 2016).
Values after ≈ are worked out from the molar mass of the structure shown.

Legend:
[1] = tested on: Mycobacterium tuberculosis; assay: Antimycobacterial activity against isoniazid/rifampicin-resistant Mycobacterium tuberculosis isolate 11168 after 7 days by microplate alamar blue assay; format: functional; conditions: isolate 11168, 168 h
Method in brief: (§1)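 Microplate Alamar Blue Assay against clinical MDR M. tuberculosis isolates 11168 and 9160, both resistant to isoniazid and rifampicin. Read-out was fluorescence. MIC was the lowest concentration that reduced fluorescence by >90% versus the mean of replicate bacterium-only controls.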

[2] = tested on: Mycobacterium tuberculosis; assay: Antimycobacterial activity against isoniazid/rifampicin-resistant Mycobacterium tuberculosis isolate 9160 after 7 days by microplate alamar blue assay; format: functional; conditions: isolate 9160, 168 h; method in brief: as §1

SMILES	MIC [1] [µg/mL]	MIC [2] [µg/mL]
Cc1ccc2nc(C)c(C(=O)NCCOc3ccc(Cl)cc3)n2c1	0.025 (≈ 0.0727 µM)	0.028 (≈ 0.0814 µM)
Cc1cccc(OCCNC(=O)c2c(C)nc3ccc(C)cn23)c1	0.026 (≈ 0.0804 µM)	0.033 (≈ 0.102 µM)
Cc1ccc2nc(C)c(C(=O)NCCOc3ccc(Br)cc3)n2c1	0.036 (≈ 0.0927 µM)	0.051 (≈ 0.131 µM)
COc1cccc(OCCNC(=O)c2c(C)nc3ccc(C)cn23)c1	0.029 (≈ 0.0854 µM)	0.035 (≈ 0.103 µM)
Cc1ccc2nc(C)c(C(=O)NCCOc3ccccc3C)n2c1	0.036 (≈ 0.111 µM)	0.05 (≈ 0.155 µM)
COc1ccc(OCCNC(=O)c2c(C)nc3ccc(C)cn23)cc1	0.026 (≈ 0.0766 µM)	0.034 (≈ 0.1 µM)
Cc1ccc2nc(C)c(C(=O)NCCOc3ccccc3)n2c1	0.03 (≈ 0.097 µM)	0.047 (≈ 0.152 µM)
NNC(=O)c1ccncc1 [ISONIAZID]	> 40	> 40
CO[C@H]1/C=C/O[C@@]2(C)Oc3c(C)c(O)c4c(O)c(c(/C=N/N5CCN(C)CC5)c(O)c4c3C2=O)NC(=O)/C(C)=C\C=C\[C@H](C)[C@H](O)[C@@H](C)[C@@H](O)[C@@H](C)[C@H](OC(C)=O)[C@@H]1C [RIFAMPIN]	36.9 (≈ 44.8 µM)	38.6 (≈ 47 µM)
